Experimental data as given in ChEMBL document CHEMBL4342411, “Novel multitarget 5-arylidenehydantoins with arylpiperazinealkyl fragment: Pharmacological evaluation and investigation of cytotoxicity and metabolic stability” (Bioorg Med Chem, 2019).

Assays:
[1] = target: 5-hydroxytryptamine receptor 6 (Homo sapiens) (UniProt P50406); test: Displacement of [3H]-LSD from human recombinant 5-HT6 receptor expressed in CHO cells at 10^-6 M incubated for 60 mins by microbeta2 scintillation counter relative to control; format: cell-based
Summary of the method: (§1)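 Radioligand displacement from recombinant human receptor membranes, tested at two final concentrations (10^-6 and 10^-7 M), with scintillation counting. Results were expressed as percent inhibition of specific binding.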

[2] = target: T1, 5-hydroxytryptamine receptor 1A (Homo sapiens) (UniProt P08908); test: Antagonist activity at human recombinant 5-HT1A receptor expressed in CHOK1 cells assessed as equilibrium binding constant incubated for 25 mins followed by addition of methiothepin by microbeta2 scintillation counter; format: cell-based; settings: in the assay text read “serotonin” for “methiothepin”
T1 sequence (whole entry): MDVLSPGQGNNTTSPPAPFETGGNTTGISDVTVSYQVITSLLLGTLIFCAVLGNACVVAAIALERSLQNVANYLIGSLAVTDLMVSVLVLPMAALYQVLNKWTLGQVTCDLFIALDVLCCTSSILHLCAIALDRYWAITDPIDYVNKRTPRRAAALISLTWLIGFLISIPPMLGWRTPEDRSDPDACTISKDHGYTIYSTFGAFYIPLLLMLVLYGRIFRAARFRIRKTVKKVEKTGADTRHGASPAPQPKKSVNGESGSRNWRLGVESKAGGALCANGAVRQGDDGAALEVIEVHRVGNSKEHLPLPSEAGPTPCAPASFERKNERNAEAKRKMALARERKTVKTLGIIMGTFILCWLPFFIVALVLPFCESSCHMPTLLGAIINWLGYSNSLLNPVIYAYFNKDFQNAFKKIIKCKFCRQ
Summary of the method: (§2)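 Aequorin Ca2+ assay in antagonist mode in CHO-K1 cells expressing human 5-HT1A, Gα16 and mitochondrial aequorin, loaded with 5 μM coelenterazine h. Cells were injected onto the compounds (8–10 concentrations) and incubated for 25 min.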

[3] = target: T2, 5-hydroxytryptamine receptor 1A (Homo sapiens, UniProt P08908); test: Displacement of [3H]-8-OH-DPAT from human recombinant 5-HT1A receptor expressed in HEK293 cells incubated for 60 mins by microbeta2 scintillation counter; format: cell-based
T2 sequence (P08908 whole entry): T1 sequence (whole entry)

in vitro [4] = settings: CD1, mouse, liver microsomes
[5] = Metabolic stability in mouse liver microsomes assessed as metabolite formation measured after 30 mins in the presence of NADPH by LC-MS/MS analysis; format: ADME, Microsome; settings: 0.5 h
Summary of the method: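 Compound (20 µM final) was preincubated with mouse liver microsomes (0.4 mg/mL) in 100 mM potassium phosphate, pH 7.4, at 37 °C for 15 min. The reaction was started with an NADPH-regenerating system and sampled at 5, 15 and 30 min. Levallorphan internal standard was added, the reaction was stopped with perchloric acid, and samples were analysed by LC-MS/MS. No-NADPH incubations served as negative controls.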

[6] = Selectivity index, ratio of IC50 for human HaCaT cells to IC50 for human SW480 cells
[7] = Selectivity index, ratio of IC50 for human HaCaT cells for human PC3 cells; format: toxicity; settings: HaCaT cells versus PC3 cells, read-out: Ratio IC50
in vitro [8] = settings: CD1, mouse, liver microsomes; remark: listed apart in the source
[9] = target: T1, 5-hydroxytryptamine receptor 1A (Homo sapiens); test: Antagonist activity at human recombinant 5-HT1A receptor expressed in CHOK1 cells incubated for 25 mins followed by addition of […] by microbeta2 scintillation counter relative to control; format: cell-based; summary of the method: as §2
[10] = target: T3, 5-hydroxytryptamine receptor 7 (Homo sapiens, UniProt P34969); test: biochemical; format: cell-based, CHO
[11] = target: 3',5'-cyclic-AMP phosphodiesterase 4B (Homo sapiens) (UniProt Q07343); test: Inhibition of human recombinant full length N-terminal GST-tagged PDE4B1 expressed in baculovirus infected Sf9 cells at 10^-5 M using cAMP as substrate incubated for 20 mins followed by substrate addition by luciferase assay relative to control
[12] = target: 5-hydroxytryptamine receptor 2A (Homo sapiens) (UniProt P28223); settings: HEK293, at 1 µM
[13] = target: T3, 5-hydroxytryptamine receptor 7; test: Antagonist activity at human recombinant 5-HT7 receptor expressed in CHOK1 cells measured after 60 mins in the presence of serotonin by LANCE TR-FRET assay; format: cell-based
PC-3 = test: Cytotoxicity against human PC3 cells assessed as growth inhibition measured after 72 hrs by MTT assay; format: functional, cell-based; settings: PC-3, 72 h
Summary of the method: (§3)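 Cells were seeded at 1 × 10^4 per well: SW480 in MEM, PC3 in RPMI 1640, HaCaT in DMEM high glucose, each with 10% FBS. Compounds were added at 10–140 µM and incubated for 72 h. MTT was then added at 0.5 mg/mL in serum-free medium for 4 h at 37 °C. Formazan was dissolved in DMSO/isopropanol (1:1) and read at 570 nm. IC50 was given in µM; untreated cells served as control.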

[14] = target: T3, 5-hydroxytryptamine receptor 7; test: Antagonist activity at human recombinant 5-HT7 receptor expressed in CHOK1 cells measured after 60 mins in the presence of serotonin by LANCE TR-FRET assay relative to control; format: cell-based
[15] = target: T3, 5-hydroxytryptamine receptor 7; test: Antagonist activity at human recombinant 5-HT7 receptor expressed in CHOK1 cells assessed as equilibrium binding constant measured after 60 mins in the presence of serotonin by LANCE TR-FRET assay; format: cell-based
Mus musculus [16] = test: Effect on locomotor activity in Swiss albino mouse at 0.625 to 2.5 mg/kg, ip; format: ADME, organism-based; settings: in vivo
Summary of the method: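 Male Swiss albino mice were dosed ip in 1% Tween 80 at 10 ml/kg 60 min before testing. Each mouse was placed individually in a cage in a photobeam activity monitor. Ambulation crossings were counted from 2 to 6 min.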

[17] = target: 5-hydroxytryptamine receptor 6 (Homo sapiens) (UniProt P50406); test: Displacement of [3H]-LSD from human recombinant 5-HT6 receptor expressed in CHO cells at 10^-7 M incubated for 60 mins by microbeta2 scintillation counter relative to control; format: cell-based; summary of the method: as §1
[18] = target: T3, 5-hydroxytryptamine receptor 7; test: Agonist activity at human recombinant 5-HT7 receptor expressed in CHOK1 cells by LANCE TR-FRET assay relative to control; format: cell-based
Summary of the method: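 cAMP assay in CHO-K1 cells expressing human 5-HT7 […], at 2x10^5 cells/ml in HBSS with 5 mM HEPES, IBMX and 0.1% BSA, pH 7.4. Cells were stimulated with the compounds (8 concentrations) for 60 min at room temperature. cAMP was read by LANCE Ultra TR-FRET after 1 h with tracer and antibody. EC50 was obtained by nonlinear regression.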

Mus musculus [19] = test: Antidepressant activity in Swiss albino mouse assessed as decrease in immobility time at 0.625 to 2.5 mg/kg, ip measured after 60 mins by forced swim test relative to control; format: functional; set-up: scale not given: the % may be the effect or the level left
Summary of the method: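 Male Swiss albino mice (22–26 g), 7–10 per dose, were dosed ip in 1% Tween 80 at 10 ml/kg 60 min before the test. In the Porsolt test, each mouse was placed for 6 min in a cylinder with 6 cm of water at 23–25 °C. Immobility was scored over the last 4 min and compared with vehicle controls by ANOVA/Bonferroni.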

[20] = target: 5-hydroxytryptamine receptor 2A (Homo sapiens) (UniProt P28223); settings: HEK293, at 0.1 µM
[21] = target: T1, 5-hydroxytryptamine receptor 1A (Homo sapiens); test: Agonist activity at human recombinant 5-HT1A receptor expressed in CHOK1 cells measured after 1 hr by microbeta2 scintillation counter relative to control; format: cell-based
Summary of the method: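 Aequorin Ca2+ assay in CHO-K1 cells coexpressing mitochondrial aequorin, human 5-HT1A and Gα16. Thawed cells were loaded with coelenterazine h (5 μM final) for 16 h at 16 °C in the dark with agitation, then diluted to 5000 cells/ml. After 1 h they were injected onto the compounds (8–10 concentrations) and luminescence was recorded for 30 s.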

[22] = target: T2, 5-hydroxytryptamine receptor 1A; test: Antagonist activity at human recombinant 5-HT1A receptor expressed in CHOK1 cells incubated for 25 mins followed by addition of methiothepin by microbeta2 scintillation counter; format: cell-based; summary of the method: as §2
HaCaT = test: Cytotoxicity against human HaCaT cells assessed as growth inhibition measured after 72 hrs by MTT assay; format: cell-based; summary of the method: as §3
SW480 = test: Cytotoxicity against human SW480 cells assessed as growth inhibition measured after 72 hrs by MTT assay; format: functional, cell-based; settings: SW480, 72 h; summary of the method: as §3

T3 sequence (P34969 whole entry): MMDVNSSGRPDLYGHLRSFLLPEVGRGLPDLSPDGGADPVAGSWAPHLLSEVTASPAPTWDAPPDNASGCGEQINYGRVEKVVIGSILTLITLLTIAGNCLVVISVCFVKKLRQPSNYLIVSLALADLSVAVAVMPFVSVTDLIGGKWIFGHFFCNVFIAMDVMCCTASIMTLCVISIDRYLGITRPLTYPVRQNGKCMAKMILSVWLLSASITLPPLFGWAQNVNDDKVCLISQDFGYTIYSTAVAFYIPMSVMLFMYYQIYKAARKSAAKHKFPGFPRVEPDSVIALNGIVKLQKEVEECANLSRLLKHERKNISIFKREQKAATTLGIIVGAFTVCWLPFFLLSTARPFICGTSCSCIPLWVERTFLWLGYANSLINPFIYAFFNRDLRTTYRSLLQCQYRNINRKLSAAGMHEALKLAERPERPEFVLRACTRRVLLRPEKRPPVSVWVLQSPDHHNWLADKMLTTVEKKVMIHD
Sequence of 5-hydroxytryptamine receptor 2A (Homo sapiens) (P28223 whole entry): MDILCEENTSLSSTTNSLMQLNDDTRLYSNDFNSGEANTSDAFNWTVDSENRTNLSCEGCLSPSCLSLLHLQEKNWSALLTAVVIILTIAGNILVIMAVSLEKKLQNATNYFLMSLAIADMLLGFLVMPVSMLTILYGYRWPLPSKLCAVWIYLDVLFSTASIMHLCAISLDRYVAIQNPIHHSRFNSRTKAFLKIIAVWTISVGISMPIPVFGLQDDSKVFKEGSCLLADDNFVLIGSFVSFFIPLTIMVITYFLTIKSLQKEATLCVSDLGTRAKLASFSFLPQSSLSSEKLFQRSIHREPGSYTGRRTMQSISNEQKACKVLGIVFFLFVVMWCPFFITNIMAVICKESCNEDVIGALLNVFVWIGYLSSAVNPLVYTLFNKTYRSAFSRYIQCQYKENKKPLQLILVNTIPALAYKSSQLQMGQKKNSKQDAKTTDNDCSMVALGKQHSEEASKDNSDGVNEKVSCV
Sequence of 5-hydroxytryptamine receptor 6 (Homo sapiens) (P50406 whole entry): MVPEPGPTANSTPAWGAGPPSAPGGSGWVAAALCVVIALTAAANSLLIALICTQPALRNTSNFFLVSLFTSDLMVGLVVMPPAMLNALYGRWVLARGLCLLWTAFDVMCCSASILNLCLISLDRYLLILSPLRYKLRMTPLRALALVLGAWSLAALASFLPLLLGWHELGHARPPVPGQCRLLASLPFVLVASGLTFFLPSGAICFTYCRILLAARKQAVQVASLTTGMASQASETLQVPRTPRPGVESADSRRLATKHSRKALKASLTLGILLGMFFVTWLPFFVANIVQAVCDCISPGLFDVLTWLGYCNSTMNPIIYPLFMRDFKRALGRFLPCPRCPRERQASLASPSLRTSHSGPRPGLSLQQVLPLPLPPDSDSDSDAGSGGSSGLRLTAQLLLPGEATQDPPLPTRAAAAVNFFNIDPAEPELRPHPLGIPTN
Sequence of 3',5'-cyclic-AMP phosphodiesterase 4B (Homo sapiens) (Q07343 whole entry): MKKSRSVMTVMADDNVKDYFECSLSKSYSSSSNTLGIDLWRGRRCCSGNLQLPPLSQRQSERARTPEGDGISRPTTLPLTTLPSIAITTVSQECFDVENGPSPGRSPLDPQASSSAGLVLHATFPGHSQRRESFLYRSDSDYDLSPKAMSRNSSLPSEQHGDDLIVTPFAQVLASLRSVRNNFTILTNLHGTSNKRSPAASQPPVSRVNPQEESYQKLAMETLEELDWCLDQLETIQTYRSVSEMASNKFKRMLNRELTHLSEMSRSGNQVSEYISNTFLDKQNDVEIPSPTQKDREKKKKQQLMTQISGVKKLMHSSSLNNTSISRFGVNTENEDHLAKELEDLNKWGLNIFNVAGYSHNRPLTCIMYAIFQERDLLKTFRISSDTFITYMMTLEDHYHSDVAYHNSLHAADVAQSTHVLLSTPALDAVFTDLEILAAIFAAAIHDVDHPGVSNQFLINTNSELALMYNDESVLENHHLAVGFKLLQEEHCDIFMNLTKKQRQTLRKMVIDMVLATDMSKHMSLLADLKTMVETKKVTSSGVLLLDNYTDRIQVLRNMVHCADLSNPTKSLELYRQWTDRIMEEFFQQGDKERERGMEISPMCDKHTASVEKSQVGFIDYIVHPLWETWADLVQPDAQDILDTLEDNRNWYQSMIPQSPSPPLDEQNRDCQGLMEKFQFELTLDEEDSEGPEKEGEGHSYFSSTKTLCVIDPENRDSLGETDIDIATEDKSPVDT

Question: Which inhibition [1] does the source give for `COc1ccc(/C=C2\NC(=O)N(CCCCN3CCN(c4ccccc4OC)CC3)C2=O)cc1OC1CCCC1` here?
Answer: 5%

Question: What about the Kb [2] of the same compound?
Answer: 1.7 nM

Question: What about the Ki [3] of the same compound?
Answer: 1 nM

Question: What about the half-life (in vitro [4]) of the same compound?
Answer: 12.8 min

Question: And the Drug metabolism [5]?
Answer: Metabolite_Detected

Question: And the “Ratio IC50” value [6]?
Answer: 0.81

Question: What about the selectivity ratio [7] of the same compound?
Answer: 0.59

Question: And the microsomal CLint (in vitro [8])?
Answer: 136 µL/min/mg

Question: And the Emax [9]?
Answer: 3%

Question: What about the Ki [10] of the same compound?
Answer: 1 nM

Question: What about the inhibition [11] of the same compound?
Answer: 14%

Question: What about the inhibition [12] of the same compound?
Answer: 95%

Question: What about the IC50 [13] of the same compound?
Answer: 219 nM

Question: What about the IC50 (PC-3) of the same compound?
Answer: 254000 nM

Question: And the Emax [14]?
Answer: 33%

Question: And the Kb [15]?
Answer: 73 nM

Question: What about the Activity (Mus musculus [16]) of the same compound?
Answer: Non-Toxic

Question: And the inhibition [17]?
Answer: 0%

Question: And the Emax [18]?
Answer: 14%

Question: And the Activity (Mus musculus [19])?
Answer: 30%

Question: What about the inhibition [20] of the same compound?
Answer: 50%

Question: And the Emax [21]?
Answer: 6%

Question: And the IC50 ([22]; in the assay text read “serotonin” for “methiothepin”, read-out: IC50)?
Answer: 54 nM

Question: What about the IC50 ([22]; read-out: pIC50 (converted)) of the same compound?
Answer: 61.7 nM

Question: What about the IC50 (HaCaT) of the same compound?
Answer: 151000 nM

Question: And the IC50 (SW480)?
Answer: 185000 nM
